Data set [1] relates to Plasmodium falciparum. In words: Antimalarial activity against chloroquine-resistant Plasmodium falciparum W2 after 48 to 72 hrs by SYBR green-1 assay. The class given is functional, organism-based. In short, it runs like this: (§1)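 P. falciparum culture tested in vitro on the CQ-sensitive 3D7 or CQ-resistant W2 clone. Each experiment was run twice, with wells in triplicate. IC50 in nM is the mean of at least two experiments.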

The subject of data set [2] is HUVEC. In words: Cytotoxicity against HUVEC up to 100 uM after 24 hrs by Tryptan Blue assay. The following applies: human. It is filed as cell-based.
The subject of data set [3] is Plasmodium falciparum. In words: Antimalarial activity against chloroquine-sensitive Plasmodium falciparum 3D7 after 48 to 72 hrs by SYBR green-1 assay. It is filed as functional, organism-based. A digest of the protocol: as §1
Data set [4] concerns HUVEC. In words: Cytotoxicity against HUVEC at 0.01 to 50 umol/L after 24 hrs by Tryptan Blue assay. The class given is cell-based. The following applies: human. A digest of the protocol:
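Human umbilical vein endothelial cells (HUVEC) were exposed to final concentrations from 0.01 up to 50 μM. Cytotoxicity was reported as an IC50 or as a minimum cytotoxic value extrapolated from the tested range.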

Data set [5] relates to Plasmodium falciparum. In words: Resistant index, ratio of IC50 for chloroquine-resistant Plasmodium falciparum W2 to IC50 for chloroquine-sensitive Plasmodium falciparum 3D7. It is filed as functional.

By IC50 is commonly meant the concentration at which inhibition is half-maximal. A lower IC50 goes with greater potency in that assay. For `CN(CCNc1ccnc2cc(Cl)ccc12)CCN1C(=O)C(CC(F)(F)F)=CC1(O)CSc1ccc(Br)cc1` (centres undefined), the results for the IC50 with Plasmodium falciparum [1] and in the data set on Plasmodium falciparum [3] were 42 nM and 45 nM, respectively. Moreover, the Activity result with HUVEC [2] was “Non-toxic”.

Take `CN(CCNc1ccnc2cc(Cl)ccc12)CCN1C(=O)C(CC(F)(F)F)=CC1(O)CSc1ccc(Cl)cc1` (centres undefined): the IC50 in the data set on Plasmodium falciparum [1] stood at 57 nM; with Plasmodium falciparum [3], 55 nM. For the same compound, the Activity entry in the data set with HUVEC [2] is on record as “Non-toxic”.

On to `CN(CCNc1ccnc2cc(Cl)ccc12)CCN1C(=O)C(CC(F)(F)F)=CC1(O)CSc1ccccc1` (centres undefined), for which the 50% inhibitory concentration (IC50) stood at 55 nM with Plasmodium falciparum [1] and 47 nM with Plasmodium falciparum [3]. Further, the Activity entry in the data set with HUVEC [2] is reported as “Non-toxic”.

For the compound `O=C1C(CC(F)(F)F)=CC(O)(CSc2ccccc2)N1CCNc1ccnc2cc(Cl)ccc12` (centres undefined), the Activity result in the data set on HUVEC [4] is “Non-toxic”. The “Ratio IC50” value in the data set on Plasmodium falciparum [5] was found to be 1.56. Also, the results for the IC50 in the data set with Plasmodium falciparum [1] and with Plasmodium falciparum [3] were 167 nM and 107 nM, respectively.

Take `COc1ccc(SCC2(O)C=C(CC(F)(F)F)C(=O)N2CCNc2ccnc3cc(Cl)ccc23)cc1` (centres undefined): the Activity entry in the data set with HUVEC [4] is recorded as “Non-toxic”. In the data set with Plasmodium falciparum [5], the “Ratio IC50” value is 1.71. The results for the IC50 with Plasmodium falciparum [1] and with Plasmodium falciparum [3] were 173 nM and 101 nM, respectively.

`O=C1C(CC(F)(F)F)=CC(O)(CSc2ccc(F)cc2)N1CCNc1ccnc2cc(Cl)ccc12` (centres undefined): the Activity entry in the data set with HUVEC [4] is given as “Non-toxic”. Further, in the data set with Plasmodium falciparum [5], the “Ratio IC50” value turned out to be 2.49. Further, the IC50 was determined as 759 nM in the data set with Plasmodium falciparum [1] and 305 nM in the data set with Plasmodium falciparum [3].

On to `O=C1C(CC(F)(F)F)=CC(O)(CSc2ccccn2)N1CCNc1ccnc2cc(Cl)ccc12` (centres undefined), for which the Activity entry in the data set on HUVEC [4] is reported as “Non-toxic”. Also, the “Ratio IC50” value in the data set with Plasmodium falciparum [5] is given as 1.22. Besides, the 50% inhibitory concentration (IC50) with Plasmodium falciparum [1] is 218 nM; in the data set on Plasmodium falciparum [3], 179 nM.

Turning to `O=C1C(CC(F)(F)F)=CC(O)(CSc2ccncc2)N1CCNc1ccnc2cc(Cl)ccc12` (centres undefined), the “Ratio IC50” value in the data set with Plasmodium falciparum [5] worked out at 7.48. Further, the IC50 was found to be 666 nM in the data set with Plasmodium falciparum [1] and 89 nM in the data set on Plasmodium falciparum [3].

For the compound `O=C1C(CC(F)(F)F)=CC(O)(CSc2ncccn2)N1CCNc1ccnc2cc(Cl)ccc12` (centres undefined), the Activity result in the data set on HUVEC [4] is listed as “Non-toxic”. Besides, the “Ratio IC50” value in the data set with Plasmodium falciparum [5] turned out to be 1.65. Further, the IC50 turned out to be 458 nM in the data set with Plasmodium falciparum [1] and 278 nM in the data set on Plasmodium falciparum [3].

For the compound `O=C1C(CC(F)(F)F)=CC(O)(CSc2cccc[n+]2[O-])N1CCNc1ccnc2cc(Cl)ccc12` (centres undefined), the Activity result in the data set with HUVEC [4] was “Non-toxic”. Further, the “Ratio IC50” value in the data set on Plasmodium falciparum [5] is recorded as 1.13. Further, the IC50 in the data set on Plasmodium falciparum [1] worked out at 274 nM; in the data set on Plasmodium falciparum [3], 242 nM.

`Cn1cnnc1SCC1(O)C=C(CC(F)(F)F)C(=O)N1CCNc1ccnc2cc(Cl)ccc12` (centres undefined): the “Ratio IC50” value in the data set with Plasmodium falciparum [5] is >3.2. The IC50 is > 1600 nM in the data set with Plasmodium falciparum [1] and 499 nM in the data set on Plasmodium falciparum [3].

The values above are taken from ChEMBL document CHEMBL2440053, “New route to the 5-((arylthio- and heteroarylthio)methylene)-3-(2,2,2-trifluoroethyl)-furan-2(5H)-ones--key intermediates in the synthesis of 4-aminoquinoline γ-lactams as potent antimalarial compounds” (Bioorg Med Chem Lett, 2013).
